The text below walks through data of ChEMBL document CHEMBL4513216, “Probing the Open Global Health Chemical Diversity Library for Multistage-Active Starting Points for Next-Generation Antimalarials” (ACS Infect Dis, 2020).

Molecules are shown by their SMILES.

This series is described as follows: Toxicity liver stage against HepG2, at 10uM. The class given is cell-based. More on the design: test concentration 10 uM, cell line HepG2-A16-CD81EGFP. As to conditions: human, HepG2-A16-CD81EGFP cells; read-out: INHIBITION
The gist of the method: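 Uninfected HepG2-A16-CD81EGFP cells, 3 × 10^3 per well, 1536-well, plated on prespotted compound at 10 μM final, parasite-free screening media added to match infected plates; puromycin 10 μM positive, DMSO 0.5% negative; run in parallel with 48 h PbLuc assay at 37 °C, 5% CO2; viability by CellTiter-Glo luminescence, normalized to controls.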
In the case of `CC[C@H]1CN2CC[C@H]1C[C@@H]2CNCc1ccc(N(C)C)cc1`, the cytotoxicity at 10 µM was -5.66%.
Consider `CN(C)C(=O)CN1CCC2(CC1)CC(=O)c1c(ccc3ccccc13)O2`, for which the cytotoxicity at 10 µM was found to be 3.28%.
For `O=S1(=O)c2cccnc2OC(Cc2ccccc2)CN1CC1CC1` (stereo unspecified), the cytotoxicity at 10 µM was -2.46%.
The result for `CN1C(=O)C2(CC(=O)Nc3c2cnn3C(C)(C)C)c2ccccc21` (stereo unspecified) reads -4.5%; that for `Cn1ncc2c1NC(=O)CSC2c1ccc2c(c1)OCO2` (stereo unspecified), 0.435%.
To `CCSc1nc(N)c(NC(=O)c2ccc(C)cc2)c(=O)[nH]1` belongs -57.3%.
Turning to `COc1cn(CC(N)=O)c(CSc2nc(C)cc(C)n2)cc1=O`, the cytotoxicity at 10 µM was -30.2%.
The result for `O=c1c(S(=O)(=O)N2CCCC2)cccn1Cc1ccc(F)cc1Cl` reads 12%; that for `COc1ccc(C(=O)NCC(C)(O)CCc2ccccc2)cc1` (stereo unspecified), -7.39%; that for `O=C(c1cc(Br)ccc1-n1cnnn1)N1CCCCC1`, -1.25%.
The result for `O=c1[nH]c2c(c(=O)n1C1CCCCC1)CCC2Nc1ccccn1` (stereo unspecified) reads -8.02%; that for `CC1CCN(c2nc3ncc4c(c3c(=O)[nH]2)CC(C)(C)CC4=O)CC1`, 3.49%.
The result for `CCOC(=O)N1CCN(C(=O)c2sc(-c3ccncc3)nc2C)CC1` reads -3.3%; that for `CNC(=O)c1cc(S(=O)(=O)C(C)C)cs1`, 5.08%.
For `COc1ccc(OC)c(C(C)Nc2ncnc3c2NC(=O)CN3)c1` (stereo unspecified), the cytotoxicity at 10 µM is 10.6%.
The result for `CCC(=O)Nc1nnc(CCCOc2ccccc2)s1` reads -0.834%; that for `CC1(C(N)=O)CN(S(=O)(=O)c2cccc(F)c2)CCO1` (stereo unspecified), 6.73%.
To `COCC(=O)N1C[C@@H](c2cc(O)nc(C)n2)[C@H](c2ccccc2F)C1` belongs 5.62%; to `Cc1c[nH]nc1C1CN(c2cnccn2)CCO1` (stereo unspecified), 4.34%; to `Cc1nccc(C2CCCN(S(=O)(=O)N3CCOCC3)C2)n1` (stereo unspecified), 6.08%.
To `Cc1ncc(-c2ccncc2)c(C2CCN(C(=O)c3ccno3)CC2)n1` belongs 2.08%.
For the compound `Cc1noc(C)c1-c1ccnc(C2CCN(C3CCOCC3)CC2)c1`, the cytotoxicity at 10 µM was -28.7%.
The result for `C[C@]1(O)CN(Cc2ncccc2F)CC[C@@H]1Oc1ccccc1` reads -21%.
As to `CN1CCCCC1c1ncc2c(n1)CCN(Cc1ccc(F)cc1)C2` (stereo unspecified), the cytotoxicity at 10 µM was -17.6%.
On to `O=C(NCCO)Nc1cnc2cc(Cl)ccc2c1O`, for which the cytotoxicity at 10 µM is -30.2%.
The result for `Fc1cccc(Cl)c1CN1CCC(c2n[nH]c3ncccc23)CC1` reads -13.7%; that for `CC(C)Cc1cc(C(=O)N2CCC(N3CCCC3)CC2)cc(O)n1`, 4.64%.
The result for `Cc1noc(C(C)C)c1C(=O)NCC1CCCN1Cc1ccccc1` (stereo unspecified) reads -4.45%.
To `Cc1[nH]ncc1CCCNC(=O)N1CCC(CC(N)=O)CC1` belongs 5.45%.
In the case of `COCCN(Cc1ccc(C)o1)C(=O)Nc1nnc(C(F)F)s1`, the cytotoxicity at 10 µM came to 1.24%.
The result for `CCN1CCN2CCCN(S(=O)(=O)c3cccc(F)c3)C2C1=O` (stereo unspecified) reads 5.18%; that for `NC(=O)CN1CCN(S(=O)(=O)N2CCCC2c2ccco2)CC1` (stereo unspecified), -3.48%; that for `CCCc1cc(N(CCOC)CC(F)F)n2ncnc2n1`, 4.81%.
The result for `CCc1oc(C(=O)OC)cc1Cn1cccc(C(F)(F)F)c1=O` reads -2.13%; that for `CN(CCCNC(=O)C1CCc2cn[nH]c2C1)c1ccccc1` (stereo unspecified), -5.19%.
The result for `CN(Cc1ccncc1)C(=O)Nc1cnn(CC(N)=O)c1` reads -3.07%; that for `COc1ccc(Cl)c(NCC(=O)NCC(=O)N2CCCC2)c1`, -5.7%.
On to `CCOc1ccc(NS(=O)(=O)c2cc(C)c(C(=O)O)s2)cc1F`, for which the cytotoxicity at 10 µM was -3.24%.
As for `CC(C)C(=O)NCCC(=O)N1CCN(c2ccccn2)CC1`, the cytotoxicity at 10 µM is -6.13%.
As to `Cc1ccc(CNCc2c(C(C)C)nn(C)c2N2CCOCC2)s1`, the cytotoxicity at 10 µM is -3.03%.
To `CCOc1cncc(N2CCCC2c2nnc3n2CCCCC3)n1` (stereo unspecified) belongs -5.93%; to `O=C(NCCn1ccnc1)c1cncc(Br)c1`, 17.7%; to `CC(=O)NCCC(=O)NCC1(c2c(F)cccc2F)CCCC1`, -2.75%.
To `CC(C)(C)CC(=O)Nc1ccc(S(C)(=O)=O)nc1` belongs -3.05%; to `CC1CCCCN1S(=O)(=O)NCc1cccnc1OC1CCCC1` (stereo unspecified), -89.8%; to `CNC(=O)CCN1CCCC1c1ccccc1Br` (stereo unspecified), 15.3%.
The result for `Cc1cc(C(=O)N2CCC(N3CCNC3=O)CC2)nn1C(C)(C)C` reads 5.56%.
In the case of `CCc1ccc(C(=O)O)cc1S(=O)(=O)N(C)c1cccc(C#N)c1`, the cytotoxicity at 10 µM is -2.08%.
To `CC(C)N(C)C(=O)c1ccc(Cl)c(NC(=O)COCC2CC2)c1` belongs 6.14%; to `Cc1ccccc1-n1cnc(Cl)c1C(=O)O`, -4.11%; to `CCCN(CC(F)(F)F)C(=O)c1cc(F)cc2[nH]cnc12`, 3.19%.
`CC(CN(C)C(=O)c1cn(C)nc1-c1ccc(F)cc1F)C(=O)O` (stereo unspecified): the cytotoxicity at 10 µM came out at 0.184%.
In the case of `Cc1nncn1CCNC(=O)C(C)(C)c1cccc(Cl)c1`, the cytotoxicity at 10 µM worked out at 8.55%.
To `N#Cc1cccc(CS(=O)(=O)NCCC(O)c2ccccc2)c1` (stereo unspecified) belongs 0.692%.
To `CN(C)C(=O)c1cnc2n1CCN(Cc1ccncc1)C2` belongs -69.4%.
The result for `CNC(=O)[C@@]12CCO[C@@H]1CCN(Cc1c(C)noc1C)C2` reads -70.5%.
Consider `Cc1ccc(S(=O)(=O)NCC2COCc3c(C)nnn3C2)cc1F` (stereo unspecified), for which the cytotoxicity at 10 µM was -4.55%.
To `COCCn1ccnc1CN1CCc2[nH]cnc2C1c1ccccn1` (stereo unspecified) belongs -3.3%; to `CS(=O)(=O)N1CCC2(CC1)c1ccccc1[C@@H](N1CCSCC1)[C@@H]2O`, -9.71%.
The result for `CC(C)C1CN(S(C)(=O)=O)CCCN1Cc1ccc(F)cc1` (stereo unspecified) reads 1.81%; that for `CCCn1cc(S(=O)(=O)N[C@H]2CN(C(C)=O)C[C@@H]2C2CC2)cn1`, -1.48%; that for `Cc1nn(C)c(C)c1-c1ccnc(N2CCCN(CC(C)C)CC2)n1`, 5.78%.
To `Cc1ccnc(N2CCN(C[C@]3(O)CCCN4CCCC[C@@H]43)CC2)c1` belongs 3.78%.
For the compound `Cc1cnc(C(=O)NCC2CCOc3ccccc3C2)cn1` (stereo unspecified), the cytotoxicity at 10 µM came to 5.06%.
The result for `Cc1ocnc1C(=O)N(Cc1cccnc1)C[C@@H]1CCC(=O)N1` reads 8.83%.
The result for `Cc1ccsc1C(=O)N1C[C@@H](C(=O)O)[C@H](C(C)C)C1` reads 9.42%; that for `CN1CCN(Cc2ccc(-c3ccc(C(N)=O)cc3)nc2)CC1`, 5.58%.
`CCO[C@H]1CN(C)C[C@@H]1NC(=O)c1cc(C)nc2c(C)cccc12`: the cytotoxicity at 10 µM turned out to be 3.28%.
The result for `Cc1cc(C)n(C2CCN(C(=O)c3cn4ccsc4n3)C2)n1` (stereo unspecified) reads 6.59%.
The result for `Cc1ccc(C(=O)N2CCC(=O)N(CC3CC3)C(C(C)C)C2)c(=O)[nH]1` (stereo unspecified) reads -15%; that for `OC1CCN(C2CCN(c3ccc(Cn4ccnc4)cn3)CC2)CC1`, -2.05%.
`Cc1cnccc1NCCNC(=O)C1CCCN(Cc2ccco2)C1` (stereo unspecified): the cytotoxicity at 10 µM is -7.67%.
The result for `CCCc1nc(C(=O)NCCCn2nnc3ccccc32)cs1` reads -14%; that for `CC(CNc1nccc(C(C)C)n1)Oc1cccnc1` (stereo unspecified), 4.34%; that for `COc1ncccc1-c1ncccc1NC(=O)C(C)C`, 3.78%.
To `NC(=O)c1cncc(Oc2cccc(CN3CCCC3)c2Cl)n1` belongs -3.47%; to `Cc1cccnc1CN1CCN(C(=O)CCn2ccc(=O)[nH]c2=O)CC1`, 1.99%.
To `C[C@@H]1CN(C(=O)C2(Cn3cccn3)CC2)CC[C@@]1(O)C1CC1` belongs -2.6%; to `CCc1ncc(C(=O)N2CC(Oc3ccccc3Cl)C2)cn1`, 45.7%.
As for `CCc1ccc2occ(CC(=O)N3CCC4(CCCN(C)C4=O)C3)c2c1` (stereo unspecified), the cytotoxicity at 10 µM was -14.5%.
The result for `Cc1cccc(CN2CCCC(O)(CNCc3ncccc3C)C2=O)c1` (stereo unspecified) reads -7.4%; that for `CN1CCC2(CC1)CN(C(=O)c1onc3ccccc13)CCCN2C`, 8.31%.
The result for `CCc1nccn1-c1cncc(C2CCCN2Cc2cccnc2)n1` (stereo unspecified) reads 5.82%.
The result for `CC(C)(C)n1cc(C(=O)N2CCN(Cc3ccncc3)CC2)cn1` reads -12.8%; that for `CCc1ncc2c(n1)CN(CC(=O)Nc1nnc(C)s1)CC2`, 2.94%.
For the compound `Cc1noc(C)c1C(=O)NCc1ccc(N2CCOC(C)C2)nc1` (stereo unspecified), the cytotoxicity at 10 µM is -3.46%.
The result for `Cc1cc(CN(C)C(=O)c2ccnc(N(C)C)c2)no1` reads 5.46%; that for `Cc1nc(C)n(CC2CCCN2Cc2nc3ccccc3n2C)n1` (stereo unspecified), -2.21%.
The result for `Cc1cnn(CC2CN(CC(=O)NCc3ccccn3)CCO2)c1` (stereo unspecified) reads -5.8%; that for `COc1cccc2c(C)c(C(=O)N3CCNCC3C(N)=O)[nH]c12` (stereo unspecified), 1.67%.
The result for `c1cn(-c2cnc(C3CCCNC3)cn2)cn1` (stereo unspecified) reads -25.2%.
Consider `Cc1cc2c(=O)n3c(nc2s1)CCN(Cc1cnn(C)c1C)CC3`, for which the cytotoxicity at 10 µM worked out at 3.06%.
The result for `Cc1cc(CN2CC[C@H]3C(=O)N(c4ccsc4)CCO[C@H]3C2)no1` reads -69.2%; that for `O=C(c1ccco1)N1CC[C@@H](N2CCOCC2)[C@@H]1Cc1ccncc1`, -78.2%; that for `Cc1cc(C(=O)N2CCO[C@H]3[C@H](OCCN(C)C)CC[C@@H]32)c(C)[nH]1`, 7.07%.
For the compound `NCC1CCC(C(NC(=O)c2ccccn2)c2ccccn2)CC1` (stereo unspecified), the cytotoxicity at 10 µM amounted to 2%.
